Here are results for 24 compounds from PubChem BioAssay.

A number with no mark means an inactive call. Results filed as inconclusive are left out. Active and inactive are the calls of the source.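 How the source made its calls, unless noted: active means cell viability at or below a set limit in both duplicate runs, the limit being the all-compound median minus 4 SD (cut at about 23% in these data, passing the limit was not always enough); inconclusive means no clear call, values can overlap the other calls; inactive means the rest.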

Assay [1] can be described thus: S. cerevisiae growth inhibition in permissive medium (OD615), pilot counter-assay for S. cerevisiae lifespan shortening project, permissive growth control (AID 705;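 active means growth inhibition above 25% in both replicates, a cutoff set 3 SD above the mean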). As to conditions: OD615, 24 h, at 10 µM, hits give high values. The method, boiled down: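 Timing: 24 h exposure, 30 °C / Material: Saccharomyces cerevisiae strain carrying genetically modified DeaD replicative-lifespan system / Signal: OD at 615 nm / Compound: 10 µM single dose, 0.25% DMSO / Medium: SC raffinose/galactose permissive medium / Evaluation: reduction in yeast growth (OD615)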

Assay [2] in a line: S. cerevisiae growth inhibition in restrictive medium, OD615, pilot screen, restrictive growth control, yeast lifespan reduction project (AID 706;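 active means growth inhibition above a set limit, 3 SD over mean compound inhibition, in both replicates, cut at about 43% in these data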;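 further: modified DeaD lifespan yeast strain shifted to restrictive glucose medium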). The note with it: OD615, 48 h, at 10 µM, hits give high values. The method, boiled down: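 System: Engineered S. cerevisiae DeaD strain | Detection: OD615 | Buffer or medium: CSMM-D glucose medium | Doses: 10 µM compound, 0.25% DMSO | Timing: 4 h pre-growth plus 48 h compound exposure, 30 °C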

Assay [3] in a line: doxorubicin toxicity protection in MRP-1 cells – H69AR cells, CellTiter-Glo, duplicate, MRP-1 activator project, pilot screen (AID 807;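 active means viability increase at or above a cutoff of the median across tested compounds plus 3 SD, cut at about 8.5% in these data, passing the limit was not always enough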;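 further: compound pretreatment 18-22 h then 72 h combined with doxorubicin; 0% = doxorubicin alone and 100% = vehicle without doxorubicin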). As to conditions: H69AR viability with doxorubicin, CellTiter-Glo luminescence; at 10 µM; hits give high values. In general terms: Cellular ATP, detected with luciferase, serves as a proxy for viable cell number.
The nature of assay [4]: viability of HCT116 without oncogenic beta-catenin – human colon tumor cells, pilot screen (AID 823).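 Further: 0% = wells killed by 20 µM Hyamine and 100% = untreated DMSO cell wells.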 The note with it: HCT116 beta-catenin knockout viability, CellTiter-Glo, 60 h; at 10 µM; hits give low values.
A short description of assay [5]: viability of PTEN-null HCT116 cells – cell-based, HCT116 clonal line, CellTiter-Glo, pilot screen (AID 824;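 active means viability at or below 27.92% in each of two runs, the all-compound median minus 4 SD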;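 further: 0% = 20 µM Hyamine control and 100% = vehicle cell control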). The note with it: HCT116 PTEN-deleted viability, 60 h, at 10 µM, hits give low values.
Assay [6] in a line: RAM pathway blockade in budding yeast – dse1pr::URA3 reporter, 5-FOA selection, pilot screen (AID 869;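 active means inhibition over a set limit, the all-compound mean plus 3 SD, in both replicate runs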;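 further: 0% = DMSO wells with no growth and 100% = 10 µM 1-NA-PP1 with full growth; RAM network block rescues cells from 5-FOA so hits raise OD615 growth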). As to conditions: S. cerevisiae dse1pr::URA3 5-FOA growth, OD615, 2 d; at 10 µM; hits give high values; strain carries analog-sensitive mutant Cbk1 kinase.
A short description of assay [7]: RAM signaling pathway blockade in yeast – S. cerevisiae, Pdr1DBD-CYC8 efflux-inhibited sensitized strain, primary screen (AID 1298;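 active means RAM network inhibition above 8.4% in each of two replicates, 3 SD over the compound average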;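 further: 0% = DMSO untreated cells without growth and 100% = 10 µM 1-NA-PP1 full growth; higher means more yeast growth rescued from 5-FOA killing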). The note with it: S. cerevisiae cbk1-as DSE1-URA3 strain, 5-FOA growth OD615, 2 d; at 50 µM; hits give high values.

In general, viability refers to a read-out of living cells in per cent, often relative to untreated cells. The inhibition is the change of the read-out against control, counted positive when it falls. As for `FC(F)C(F)(F)C1=CC(c2ccccc2)=NCCN1`, the growth inhibition in assay [1] was -9.88%; in assay [2] it was -17.6%. Further, the viability increase in assay [3] is -1.16%. Further, the viability in assay [4] was 96.7%; in assay [5] it was 85.5%. In assay [6], the inhibition is 1.59%. For the same compound, the RAM network inhibition in assay [7] was 2.09%.
Consider `Cc1ccc2nc(N3CCOCC3)c3nncn3c2c1`, for which the figures for the growth inhibition in assay [1] and in assay [2] were -6.37% and 3.97%, respectively. Besides, in assay [3], the viability increase was -2.43%. The viability in assay [4] was 106%; in assay [5], 96.1%. Also, the inhibition in assay [6] is 0.915%. Moreover, the RAM network inhibition in assay [7] is 1.57%.
As to `COc1ccc(-c2nnc(SCC(=O)N3CCN(c4ccccc4)CC3)o2)cc1OC`, the growth inhibition in assay [1] was -7.28%; in assay [2], 7.65%. Besides, the viability increase in assay [3] is -6.37%. The values for the viability in assay [4] and in assay [5] were 73.7% and 90%, respectively. Moreover, the inhibition in assay [6] is 1.64%. For the same compound, the RAM network inhibition in assay [7] is 1.67%.
Turning to `COc1cc(O)c(NC(C)=O)c2nonc12`, the growth inhibition in assay [1] was -5.37%; in assay [2], 5.21%. The viability increase in assay [3] is 0%. Besides, the values for the viability in assay [4] and in assay [5] were 101% and 107%, respectively. The inhibition in assay [6] was -0.845%. Besides, in assay [7], the RAM network inhibition was -1.46%.
Turning to `CC1(C)CC2CC(C)(CN2C(=O)c2cc(-c3ccccc3O)on2)C1` (stereo not drawn), the values for the growth inhibition in assay [1] and in assay [2] were -11.4% and -4.57%, respectively. Moreover, in assay [3], the viability increase is -5.87%. Besides, the viability is 75.5% in assay [4] and 61.9% in assay [5]. Also, in assay [6], the inhibition was 2.44%. Also, the RAM network inhibition in assay [7] was 6.15%.
Turning to `CCC(C)NC(=O)Cn1cc2c(n1)CCC(C)C2` (stereo not drawn), the growth inhibition in assay [1] is -6.78%; in assay [2] it was 6.43%. In assay [3], the viability increase is -1.54%. Besides, the viability was 103% in assay [4] and 97.3% in assay [5]. In addition, in assay [6], the inhibition is 0.14%. Also, in assay [7], the RAM network inhibition was 0.42%.
In the case of `CC(C)c1nnc(NC(=O)CN2C(=O)c3ccccc3C2=O)s1`, the growth inhibition is -5.71% in assay [1] and -6.92% in assay [2]. Moreover, in assay [3], the viability increase is -1.95%. Besides, the viability was 96.3% in assay [4] and 89.1% in assay [5]. Besides, the inhibition in assay [6] was 1.61%. Further, in assay [7], the RAM network inhibition was 3.84%.
For the compound `O=C(Nc1cc(=O)c2ccccc2o1)N1CCOCC1`, the results for the growth inhibition in assay [1] and in assay [2] were 1.73% and -7.41%, respectively. In addition, in assay [3], the viability increase is -2.39%. Besides, the viability in assay [4] and in assay [5] was 103% each time. Moreover, the inhibition in assay [6] was 2.6%. Moreover, in assay [7], the RAM network inhibition is 1.4%.
Turning to `CC(C)(C)n1nc2c(c1NC(=O)Cc1cccs1)CSC2`, the growth inhibition in assay [1] is -8.2%; in assay [2] it was 12.2%. The viability increase in assay [3] was -1.56%. Also, the viability in assay [4] was 93.8%; in assay [5] it was 92.4%. In addition, the inhibition in assay [6] is 0.95%. Further, the RAM network inhibition in assay [7] was 0.94%.
As for `COc1cc(NC(=O)COc2ccc(F)cc2)nc(OC)n1`, the values for the growth inhibition in assay [1] and in assay [2] were -2.6% and 11.7%, respectively. In addition, in assay [3], the viability increase was -3.92%. Also, the viability in assay [4] and in assay [5] was 101% in each case. In addition, the inhibition in assay [6] is 1.72%. For the same compound, the RAM network inhibition in assay [7] is 1.08%.
In the case of `CCCCOc1cccc(C2(C(=O)O)CCCC2)c1`, the growth inhibition was -6.28% in assay [1] and 4.47% in assay [2]. Further, the viability increase in assay [3] is -1.49%. The results for the viability in assay [4] and in assay [5] were 99% and 94.5%, respectively. The inhibition in assay [6] was 1.21%. In addition, the RAM network inhibition in assay [7] is 4.01%.
As for `CS(=O)(=O)Nc1ccc2c3c(cccc13)CC2`, the figures for the growth inhibition in assay [1] and in assay [2] were -15.4% and -15.1%, respectively. In assay [3], the viability increase is -1.25%. Also, the viability in assay [4] is 97.7%; in assay [5], 90.1%. Moreover, the inhibition in assay [6] was 1.14%. For the same compound, the RAM network inhibition in assay [7] was 7.52%.
`O=C(c1oc(=O)c2ccccc2c1-c1ccccc1)N1CCN(C2CCCCC2)CC1`: the growth inhibition in assay [1] is -7.33%; in assay [2], -0.045%. For the same compound, in assay [3], the viability increase is -1.86%. Besides, the figures for the viability in assay [4] and in assay [5] were 95.5% and 97.4%, respectively. In addition, in assay [6], the inhibition is 1.16%. Moreover, the RAM network inhibition in assay [7] was 6.22%.
Consider `Cc1[nH]c2ccccc2c1Cc1nnc(SCC(N)=O)o1`, for which the values for the growth inhibition in assay [1] and in assay [2] were 5.65% and -5.42%, respectively. In assay [3], the viability increase is -0.41%. Further, the viability is 100% in assay [4] and 102% in assay [5]. In addition, the inhibition in assay [6] was 1.88%. Moreover, in assay [7], the RAM network inhibition was 1.36%.
With `COc1ccc(OC)c(CNC(=O)Cc2c(C(=O)O)[nH]c3ccccc23)c1`, the growth inhibition in assay [1] is -7.09%; in assay [2], -25%. For the same compound, in assay [3], the viability increase was -0.54%. The viability was 104% in assay [4] and 101% in assay [5]. Also, the inhibition in assay [6] was -0.185%. Besides, the RAM network inhibition in assay [7] is 5.43%.
As for `COC(=O)C1=C(C)N(C)C(C)=C(C(=O)OC)C1c1ccccc1C`, the growth inhibition in assay [1] was -18.8%; in assay [2], -21.1%. The viability increase in assay [3] was -0.42%. Also, the values for the viability in assay [4] and in assay [5] were 94.6% and 87.7%, respectively. For the same compound, the inhibition in assay [6] is 0.365%. In addition, the RAM network inhibition in assay [7] is 3.87%.
With `COc1ccc(-n2c(SCC(=O)Nc3nccs3)nc3c(c2=O)SC(C)C3)cc1` (stereo not drawn), the growth inhibition was -7.21% in assay [1] and -3.74% in assay [2]. The viability increase in assay [3] is -2.46%. In addition, the viability in assay [4] is 97.1%; in assay [5], 93%. In addition, the inhibition in assay [6] is 1.56%. Besides, in assay [7], the RAM network inhibition was 7.02%.
Regarding `CC(NS(=O)(=O)c1ccc(Br)cc1)C(c1cccs1)N1CCN(C)CC1` (stereo not drawn), the growth inhibition in assay [1] was -5.18%; in assay [2], 3.13%. For the same compound, the viability increase in assay [3] is -2.85%. Also, the viability in assay [4] was 78.2%; in assay [5] it was 84.2%. Besides, the inhibition in assay [6] was 0.53%. Moreover, in assay [7], the RAM network inhibition was 0.88%.
With `COc1cc(C(=O)NCc2ccco2)c(Br)c(OC)c1OC`, the growth inhibition is -1.05% in assay [1] and -12.5% in assay [2]. In addition, in assay [3], the viability increase is -4.68%. For the same compound, the viability in assay [4] is 98.3%; in assay [5] it was 96%. The inhibition in assay [6] is 0.865%. Besides, the RAM network inhibition in assay [7] is -0.16%.
For `COc1ccccc1CNC(=O)Cn1cc2c(n1)CCCC2`, the results for the growth inhibition in assay [1] and in assay [2] were -6.06% and -7.73%, respectively. The viability increase in assay [3] is 13.7% (active). Also, the viability was 107% in assay [4] and 101% in assay [5]. The inhibition in assay [6] is 0.685%. Moreover, the RAM network inhibition in assay [7] was 3.05%.
Turning to `O=C(CCn1c(=O)oc2ccccc21)NCc1ccc2c(c1)OCO2`, the results for the growth inhibition in assay [1] and in assay [2] were -11.4% and -19.9%, respectively. The viability increase in assay [3] is -2.85%. Besides, the values for the viability in assay [4] and in assay [5] were 100% and 91.3%, respectively. In addition, the inhibition in assay [6] is 2.35%. In addition, the RAM network inhibition in assay [7] is 6.04%.
Turning to `COc1ccc(N(CC(=O)Nc2ccc3c(c2)OCO3)S(C)(=O)=O)c(OC)c1`, the values for the growth inhibition in assay [1] and in assay [2] were -12.6% and -4.5%, respectively. The viability increase in assay [3] was -2.19%. Besides, the viability in assay [4] is 97.9%; in assay [5] it was 96.5%. In addition, the inhibition in assay [6] is 1.41%. Further, in assay [7], the RAM network inhibition is 4.05%.
In the case of `CCOC(=O)Cn1c(=O)oc2cc(S(=O)(=O)NCC3CCCO3)ccc21` (stereo not drawn), the results for the growth inhibition in assay [1] and in assay [2] were -10.1% and -10.7%, respectively. In addition, in assay [3], the viability increase was -1.7%. Besides, the viability is 99.8% in assay [4] and 103% in assay [5]. In addition, the inhibition in assay [6] is 0.325%. Also, in assay [7], the RAM network inhibition is 2.41%.
As for `CCOCCCNC(=O)C(NC(=O)c1cnccn1)c1ccc(OC)cc1` (stereo not drawn), the values for the growth inhibition in assay [1] and in assay [2] were -8.29% and -6.63%, respectively. The viability increase in assay [3] was 1.76%. The viability in assay [4] is 102%; in assay [5] it was 95.7%. Moreover, the inhibition in assay [6] is 1.81%. In assay [7], the RAM network inhibition was 2.15%.
